Assay results published in ChEMBL document CHEMBL3259629, “Discovery and optimization of piperidyl-1,2,3-triazole ureas as potent, selective, and in vivo-active inhibitors of α/β-hydrolase domain containing 6 (ABHD6)” (J Med Chem, 2013).
Calls of active or inactive are those of the source. The calls are words filed in the database; no cut-off is given here.

Assays:
[1] = target: T1, Serine beta-lactamase-like protein LACTB, mitochondrial (Mus musculus) (UniProt Q9EP89); conditions: Neuro2a, 3 nM
T1 sequence (whole entry): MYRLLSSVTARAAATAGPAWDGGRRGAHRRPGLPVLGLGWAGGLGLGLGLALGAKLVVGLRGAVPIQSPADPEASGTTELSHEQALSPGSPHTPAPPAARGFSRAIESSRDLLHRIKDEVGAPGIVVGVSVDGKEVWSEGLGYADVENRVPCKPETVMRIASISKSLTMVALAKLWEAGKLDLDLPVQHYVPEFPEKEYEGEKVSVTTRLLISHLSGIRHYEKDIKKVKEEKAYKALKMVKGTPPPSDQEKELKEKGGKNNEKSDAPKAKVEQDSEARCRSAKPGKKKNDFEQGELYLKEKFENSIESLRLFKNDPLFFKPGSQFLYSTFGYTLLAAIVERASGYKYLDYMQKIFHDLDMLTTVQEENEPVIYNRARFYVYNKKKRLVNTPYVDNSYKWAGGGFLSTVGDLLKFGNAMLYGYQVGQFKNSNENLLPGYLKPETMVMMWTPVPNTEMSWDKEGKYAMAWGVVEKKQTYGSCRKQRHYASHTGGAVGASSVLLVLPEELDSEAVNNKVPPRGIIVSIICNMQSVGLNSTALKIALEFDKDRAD

[2] = target: T2, Serine protease HTRA2, mitochondrial (Mus musculus) (UniProt Q9JIY5); conditions: Neuro2a, 3 nM
T2 sequence (whole entry): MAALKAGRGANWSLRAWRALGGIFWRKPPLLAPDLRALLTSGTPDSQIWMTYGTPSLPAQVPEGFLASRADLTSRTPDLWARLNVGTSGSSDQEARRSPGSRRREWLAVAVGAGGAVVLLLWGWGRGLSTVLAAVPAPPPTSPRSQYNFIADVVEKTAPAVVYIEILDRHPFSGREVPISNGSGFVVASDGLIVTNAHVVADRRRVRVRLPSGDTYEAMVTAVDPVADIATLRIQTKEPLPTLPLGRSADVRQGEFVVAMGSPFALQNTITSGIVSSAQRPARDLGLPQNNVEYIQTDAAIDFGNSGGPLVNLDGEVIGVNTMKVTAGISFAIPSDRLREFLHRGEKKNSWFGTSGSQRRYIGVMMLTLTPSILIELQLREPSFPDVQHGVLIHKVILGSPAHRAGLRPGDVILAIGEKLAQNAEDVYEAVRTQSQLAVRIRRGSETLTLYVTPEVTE

[3] = target: T3, Glutamyl-tRNA(Gln) amidotransferase subunit A, mitochondrial (Mus musculus) (UniProt Q9CZN8); conditions: Neuro2a, 3 nM
T3 sequence (whole entry): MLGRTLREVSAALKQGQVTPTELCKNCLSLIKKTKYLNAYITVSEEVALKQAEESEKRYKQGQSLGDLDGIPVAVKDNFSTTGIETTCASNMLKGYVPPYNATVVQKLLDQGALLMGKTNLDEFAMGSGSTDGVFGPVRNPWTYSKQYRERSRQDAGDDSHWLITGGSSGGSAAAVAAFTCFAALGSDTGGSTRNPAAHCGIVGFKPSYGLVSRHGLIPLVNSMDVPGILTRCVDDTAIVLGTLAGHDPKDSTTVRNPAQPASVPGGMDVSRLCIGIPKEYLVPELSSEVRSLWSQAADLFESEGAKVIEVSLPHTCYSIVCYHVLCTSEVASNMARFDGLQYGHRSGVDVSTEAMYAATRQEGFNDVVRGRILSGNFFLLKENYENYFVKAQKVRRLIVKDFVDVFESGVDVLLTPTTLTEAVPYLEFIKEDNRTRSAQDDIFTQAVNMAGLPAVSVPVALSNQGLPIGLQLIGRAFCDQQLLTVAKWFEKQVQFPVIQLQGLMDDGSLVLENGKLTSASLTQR

Mus musculus = assay: In vivo inhibition of ABHD6 in C57Bl/6 mouse liver at 20 mg/kg, ip after 4 hrs by FP-rhodamine/HT-10-labelled gel-based competitive assay; format: functional, organism-based; set-up: dose 20 mg/kg
Summary of the method: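 C57Bl/6 mice dosed i.p. at 1–40 mg kg⁻¹ in 18:1:1 saline/ethanol/PEG40, 10 μL g⁻¹, for 4 hr, then killed. Brain and liver membrane proteomes labelled with FP-rhodamine or HT-01 (1 μM, 30 min, 37 °C) and resolved by SDS-PAGE with in-gel fluorescence scanning.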

[4] = target: T4, S-formylglutathione hydrolase (Mus musculus) (UniProt Q9R0P3); conditions: Neuro2a, 3 nM
T4 sequence (whole entry): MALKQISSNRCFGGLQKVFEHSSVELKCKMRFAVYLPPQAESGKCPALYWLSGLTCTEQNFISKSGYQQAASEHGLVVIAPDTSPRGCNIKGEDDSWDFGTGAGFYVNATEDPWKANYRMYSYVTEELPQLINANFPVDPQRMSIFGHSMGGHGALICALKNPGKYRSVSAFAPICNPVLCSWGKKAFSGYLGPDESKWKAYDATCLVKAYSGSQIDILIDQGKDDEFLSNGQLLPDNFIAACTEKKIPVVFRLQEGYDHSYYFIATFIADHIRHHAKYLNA

[5] = target: T5, Triacylglycerol hydrolase DDHD2 (Mus musculus) (UniProt Q80Y98); conditions: Neuro2a, 3 nM
T5 sequence (whole entry): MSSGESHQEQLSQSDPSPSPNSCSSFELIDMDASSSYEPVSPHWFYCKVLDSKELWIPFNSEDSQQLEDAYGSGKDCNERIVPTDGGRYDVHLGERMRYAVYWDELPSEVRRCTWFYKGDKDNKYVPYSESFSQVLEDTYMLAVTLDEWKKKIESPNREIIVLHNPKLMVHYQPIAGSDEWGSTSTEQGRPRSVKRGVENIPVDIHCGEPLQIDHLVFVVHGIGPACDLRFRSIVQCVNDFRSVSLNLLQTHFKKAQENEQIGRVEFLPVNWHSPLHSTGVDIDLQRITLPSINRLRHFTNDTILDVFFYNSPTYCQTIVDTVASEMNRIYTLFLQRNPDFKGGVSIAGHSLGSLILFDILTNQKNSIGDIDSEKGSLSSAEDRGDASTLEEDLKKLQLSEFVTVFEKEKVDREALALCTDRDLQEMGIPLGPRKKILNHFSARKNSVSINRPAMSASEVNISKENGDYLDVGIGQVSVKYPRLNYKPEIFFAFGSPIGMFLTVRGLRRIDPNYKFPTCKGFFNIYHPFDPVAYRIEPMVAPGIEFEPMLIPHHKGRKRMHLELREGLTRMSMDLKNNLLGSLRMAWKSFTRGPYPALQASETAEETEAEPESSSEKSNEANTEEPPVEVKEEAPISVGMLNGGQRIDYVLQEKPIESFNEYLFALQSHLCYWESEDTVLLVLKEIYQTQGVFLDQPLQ

Work on O=C(N1CCCCC1c1ccccc1)n1cc(-c2ccc(-c3cccc(CO)c3)cc2)nn1 (racemic) yielded an inhibition [1] of under 50%, an inhibition [2] of under 50% and an inhibition [3] of under 50%. The inhibition (Mus musculus) was “Active”, the inhibition [4] was under 50% and the inhibition [5] was under 50%.
O=C(c1cccc(-c2ccc(-c3cn(C(=O)N4CCCCC4c4ccccc4)nn3)cc2)c1)N1CCCCC1 (racemic) showed an inhibition [1] of under 50%, an inhibition [2] of under 50% and an inhibition [3] of under 50%. For the same molecule, the inhibition (Mus musculus) was “Active”, the inhibition [4] was under 50% and the inhibition [5] was under 50%.
Work on O=C(O)c1cccc(-c2ccc(-c3cn(C(=O)N4CCCCC4Cc4ccccc4)nn3)cc2)c1 (racemic) yielded an inhibition [1] of under 50%, an inhibition [2] of under 50% and an inhibition [3] of under 50%. For the same molecule, the inhibition (Mus musculus) was “Active”, the inhibition [4] was under 50% and the inhibition [5] was under 50%.
